M5 PAM – human M5 muscarinic receptor positive allosteric modulators, primary screen, CHO-K1 cells, Fluo-8 calcium fluorescence; Muscarinic acetylcholine receptor M5 (Homo sapiens), P08912; CHO-K1 hM5, ACh EC20 PAM; 0% = ACh EC20, 100% = ACh EC100; activation, % at 3 µM; 360,000 compounds, 0.3% hits; AID 624038, 2012;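 active = activation above the run cutoff, the mean activation of all test compounds plus 3 SD, cut at about 18% in these data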
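Assay system – human M5 receptor in CHO-K1 cells · Read-out – % activation, ACh-normalized · Technique – Fluo-8 calcium fluorescence · Dosing – single-point, 3 µM nominal · Incubation – Fluo-8 loading 80 min at 37 °C plus 30 min room temperature · Repeats – singlicate, one well per test compound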
CHRM4 agonist – human M4 muscarinic receptor agonists, primary screen, CHO-K1 cells, Fluo-8 calcium fluorescence | Muscarinic acetylcholine receptor M4 (Homo sapiens), P08173 | CHO-K1 hM4/Gqi5; vehicle 0%, full acetylcholine response 100% | activation, % at 3 µM | 360,000 compounds, 0.14% hits | AID 624127, 2012;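 active = activation above the run mean over all test wells plus 3 SD, cut at about 32% in these data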;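 also: peak over basal fluorescence ratio per well then scaled between controls; 0% = DMSO wells and 100% = acetylcholine at EC100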
Target sequence (P08173 whole entry, looked up): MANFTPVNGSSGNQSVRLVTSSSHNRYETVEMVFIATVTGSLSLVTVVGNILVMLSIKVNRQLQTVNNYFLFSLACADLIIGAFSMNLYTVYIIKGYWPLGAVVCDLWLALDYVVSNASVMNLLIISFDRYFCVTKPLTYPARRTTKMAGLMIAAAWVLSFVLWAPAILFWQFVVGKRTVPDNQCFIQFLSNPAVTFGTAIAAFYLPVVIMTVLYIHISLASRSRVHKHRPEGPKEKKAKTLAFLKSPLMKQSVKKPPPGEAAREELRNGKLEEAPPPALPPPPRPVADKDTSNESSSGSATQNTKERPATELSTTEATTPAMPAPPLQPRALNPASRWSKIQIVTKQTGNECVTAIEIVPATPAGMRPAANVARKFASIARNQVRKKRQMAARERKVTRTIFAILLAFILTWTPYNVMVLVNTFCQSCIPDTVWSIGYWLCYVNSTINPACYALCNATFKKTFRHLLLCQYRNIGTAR
CHRM5 agonist – human M5 muscarinic receptor agonists, primary screen, CHO-K1 cells, Fluo-8 calcium fluorescence. 360,000 compounds, 0.19% hits. Muscarinic acetylcholine receptor M5 (Homo sapiens), P08912. activation, % at 3 µM. AID 624037, 2012. CHO-K1 hM5 cells; 0% DMSO wells, 100% maximal acetylcholine response;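 active = activation above the run's mean over test compounds plus 3 SD, cut at about 23% in these data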;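 also: signal is peak over basal fluorescence ratio across the kinetic read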
M4 PAM – human M4 muscarinic receptor positive allosteric modulators, primary screen, CHO-K1 cells, Fluo-8 calcium fluorescence | CHO-K1 hM4/Gqi5, ACh EC20; 0% = ACh EC20, 100% = maximal ACh | activation, % at 3 µM | 360,000 compounds, 0.4% hits | AID 624126, 2012;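 active = activation above its plate's cutoff, the mean activation of sample wells plus 3 SD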
M5 antag – human M5 muscarinic receptor antagonists, primary screen, CHO cells, Fluo-8 calcium fluorescence; CHO-hM5 cells, ACh EC80; inhibition, % at 3 µM; 360,000 compounds, 0.59% hits;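 active = inhibition above a per-plate cutoff, the mean of that plate's test compounds plus 3 SD, cut at about 27% in these data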;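 also: 0% = acetylcholine EC80 with DMSO and 100% = DMSO without agonist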
M4 antag – human M4 muscarinic receptor antagonists, primary screen, CHO cells, Fluo-8 calcium fluorescence; inhibition, % at 3 µM; AID 624125, 2012; Muscarinic acetylcholine receptor M4 (Homo sapiens), P08173; CHO-hM4 cells, ACh EC80; 360,000 compounds, 0.73% hits;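 active = inhibition above its plate's cutoff, the mean inhibition of sample wells plus 3 SD, cut at about 27% in these data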;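 also: 0% = acetylcholine EC80 with DMSO and 100% = DMSO without agonist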
The depositor's hits bear a star. Shown are actives, neighbours in structure and some others; about 1.8% of the full set was active somewhere.

What do the screens show for `Nc1ccc(CC(N)c2csc(Nc3ncccn3)n2)cc1` (stereo not drawn)?
M5 PAM: -8.0; CHRM4 agonist: 0.1; CHRM5 agonist: -0.8; M4 PAM: 10.0; M5 antag: 2.9; M4 antag: -7.2

How did O=C1NC(=O)C(=Cc2ccc(-c3ccc(Cl)cc3)o2)C(=O)N1 do in these assays?
M5 PAM: 21.7*; CHRM4 agonist: 1.4; CHRM5 agonist: -1.9; M4 PAM: 16.8; M5 antag: -11.8; M4 antag: -4.2

How did Cc1cc(OCC(=O)N2CCN(CC(=O)N3CCOCC3)CC2)c(C(C)C)cc1Cl do in these assays?
M5 PAM: 8.0; CHRM4 agonist: 0.9; CHRM5 agonist: -0.8; M4 PAM: 15.9; M5 antag: 5.8; M4 antag: -8.8

What do the screens show for `C=CCn1c(O)c(C(C)=Nc2ccc(NC(C)=O)cc2)c(=O)[nH]c1=O`?
M5 PAM: 4.0; CHRM4 agonist: 0.4; CHRM5 agonist: -1.4; M4 PAM: 21.3*; M5 antag: -5.1; M4 antag: -6.3

How did CN1CCN(C(=O)COc2ccc(S(=O)(=O)NC3CCCCC3)cc2Cl)CC1 do in these assays?
M5 PAM: 20.6*; CHRM4 agonist: 1.4; CHRM5 agonist: 2.4; M4 PAM: 4.2; M5 antag: -19.0; M4 antag: -3.4

Results for N#CC(C#N)=NNc1ccc(-n2ccc(C(F)(F)F)n2)cc1 ?
M5 PAM: -20.9; CHRM4 agonist: 15.5; CHRM5 agonist: 14.0; M4 PAM: -2.6; M5 antag: 30.1*; M4 antag: 8.0

How did CCOP(=O)(OCC)C(O)c1cccnc1 (stereo not drawn) do in these assays?
M5 PAM: -8.1; CHRM4 agonist: 10.4; CHRM5 agonist: 4.0; M4 PAM: -1.4; M5 antag: 14.7; M4 antag: 10.4

Results for Cn1cc(C(=O)OCC(=O)NC2(C#N)CCCCC2)c2ccccc21 ?
M5 PAM: -4.0; CHRM4 agonist: 2.6; CHRM5 agonist: -2.3; M4 PAM: 0.8; M5 antag: -0.6; M4 antag: -5.6

Results for Clc1cccc(N2Cc3ccccc3-n3nncc3C2)c1 ?
M5 PAM: -7.2; CHRM4 agonist: 1.9; CHRM5 agonist: -3.5; M4 PAM: 0.8; M5 antag: 5.1; M4 antag: -11.2

How did C[N+](C)(C)CC1CCCC1=O (stereo not drawn) do in these assays?
M5 PAM: -6.2; CHRM4 agonist: 1.1; CHRM5 agonist: 1.6; M4 PAM: 4.6; M5 antag: 14.8; M4 antag: -9.5

How did CC(=O)OC(C)(C)/C=C/C(=O)C(C)(O)C1C(O)CC2(C)C3CC=C4C(CC(O)C(=O)C4(C)C)C3(C)C(=O)CC12C (stereo not drawn) do in these assays?
M5 PAM: 5.3; CHRM4 agonist: 0.6; CHRM5 agonist: 2.5; M4 PAM: 16.2*; M5 antag: -2.5; M4 antag: -7.7

How did CN(C)c1ccc(/C=C2\C(=O)NC(=O)N(Cc3ccc(F)cc3)C2=O)cc1 do in these assays?
M5 PAM: -2.6; CHRM4 agonist: 1.9; CHRM5 agonist: 1.9; M4 PAM: 0.2; M5 antag: 8.0; M4 antag: 5.3

How did c1ccc(C2CN3CCC2CC3)cc1 (stereo not drawn) do in these assays?
M5 PAM: -18.4; CHRM4 agonist: 0.0; CHRM5 agonist: -18.2; M4 PAM: -12.7; M5 antag: 6.1; M4 antag: 10.8

Results for C=CCn1c(O)c(C(CC)=Nc2ccccc2NC(C)=O)c(=O)[nH]c1=O ?
M5 PAM: 1.7; CHRM4 agonist: 0.5; CHRM5 agonist: -1.1; M4 PAM: 27.9*; M5 antag: -7.4; M4 antag: 11.8

Results for COc1ccc(NC2Oc3cc4c(cc3C(c3cc(OC)c(OC)c(OC)c3)C2C)OCO4)cc1 (stereo not drawn) ?
M5 PAM: 19.1*; CHRM4 agonist: 0.7; CHRM5 agonist: 3.3; M4 PAM: 12.7; M5 antag: -11.2; M4 antag: -14.8

What do the screens show for `C[Se]C[C@@H](N)C(=O)O`?
M5 PAM: -2.5; CHRM4 agonist: 1.3; CHRM5 agonist: 0.1; M4 PAM: -6.2; M5 antag: 2.8; M4 antag: 9.7

Results for CC(C)c1ccccc1OCC(=O)N1CCCN(C)CC1 ?
M5 PAM: -8.8; CHRM4 agonist: 0.6; CHRM5 agonist: -6.0; M4 PAM: -5.5; M5 antag: 5.8; M4 antag: -2.1

What do the screens show for `CCOC(=O)C1(CCc2ccccc2)CCN(Cc2cccc3cnccc23)CC1`?
M5 PAM: -20.0; CHRM4 agonist: 1.0; CHRM5 agonist: -10.3; M4 PAM: -22.2; M5 antag: 80.8*; M4 antag: 10.7

Results for S=C(NCCc1ccccc1)N1Cc2ccc(Br)cc2-n2nncc2C1 ?
M5 PAM: -6.0; CHRM4 agonist: 9.2; CHRM5 agonist: -2.1; M4 PAM: -0.4; M5 antag: -0.8; M4 antag: -10.8

Results for CSCCC(c1nnnn1Cc1ccccc1)N1CCC2(CC1)C(=O)NCN2c1ccccc1 (stereo not drawn) ?
M5 PAM: 0.2; CHRM4 agonist: 25.0; CHRM5 agonist: 44.1*; M4 PAM: -13.6; M5 antag: -1.2; M4 antag: 1.6

What do the screens show for `CC(C)NC(=O)Cn1cc(C(=O)c2ccccc2F)c2ccccc21`?
M5 PAM: 4.5; CHRM4 agonist: 0.5; CHRM5 agonist: 3.8; M4 PAM: 26.7*; M5 antag: -9.6; M4 antag: 1.0

How did CC(Cc1ccccc1Sc1ccccc1)N(C)C (stereo not drawn) do in these assays?
M5 PAM: -20.7; CHRM4 agonist: 3.4; CHRM5 agonist: -7.1; M4 PAM: -40.5; M5 antag: 98.9*; M4 antag: 92.2*

How did OC(c1ccccc1)(c1ccc(Cl)cc1)C1CN2CCC1CC2 (stereo not drawn) do in these assays?
M5 PAM: -32.5; CHRM4 agonist: 8.6; CHRM5 agonist: -17.9; M4 PAM: -55.4; M5 antag: 59.9*; M4 antag: 44.3*

How did C[N+]12CCC(CC1)C(=C(c1ccccc1)c1ccccc1)C2 do in these assays?
M5 PAM: -19.3; CHRM4 agonist: 1.1; CHRM5 agonist: -9.2; M4 PAM: -16.0; M5 antag: 99.1*; M4 antag: 97.2*

Results for OC(Cc1ccccc1)(c1ccccc1)C1CN2CCC1CC2 (stereo not drawn) ?
M5 PAM: -20.3; CHRM4 agonist: 1.4; CHRM5 agonist: -8.1; M4 PAM: -24.4; M5 antag: 90.3*; M4 antag: 84.9*

High-throughput results: PubChem BioAssay, The Scripps Research Institute Molecular Screening Center
